Assay [1] concerns the target GABA-A receptor; anion channel. As to the kind of experiment: Displacement of [3H]flunitrazepam from GABA-A benzodiazepine receptor of rat cerebral cortex membrane. Format: tissue-based. The procedure, abridged: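 Rat cerebral cortex P2+P3 membranes (fresh tissue, two freeze-thaw-wash cycles to remove endogenous GABA), 0.4 mg protein. Incubated with 1 nM [3H]flunitrazepam and six concentrations (1 × 10^-5 – 1 × 10^-10 M) for 30 min at 4 °C. Filtered on GF/b filters and counted. […] IC50 from log-logit regression, mean of replicates.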

Assay [2] is filed under the species Mus musculus. As to the kind of experiment: Anticonvulsant activity against pentylenetetrazole-induced clonic seizures in mice. Format: functional. The procedure, abridged: (§1)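 Female adult ICR mice, groups of eight, given test compound ip (100 mg/kg screen) in 0.5% aqueous methylcellulose or vehicle. Challenged 30 min later with pentyletetrazole 80 mg/kg sc and scored for clonic seizures.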

For assay [3], the system named is Mus musculus. The experiment in a line: Compound was tested for anticonvulsant activity against pentylenetetrazole-induced clonic seizures in mice on intraperitoneal administration. Format: functional. The conditions noted are these: ip. The procedure, abridged: as §1
The target of assay [4] is GABA-A receptor; anion channel. The experiment in a line: Displacement of [3H]-diazepam from GABA-A benzodiazepine receptor of rat cerebral cortex membrane. Format: tissue-based. The procedure, abridged:
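Membranes skipped the freeze-thaw-wash cycles, so endogenous GABA was retained. Six concentrations (1 × 10^-5 – 1 × 10^-10 M), 30 min at 4 °C, glass-fiber filtration and scintillation counting. IC50 from log-logit regression.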

The species entered for assay [5] is Mus musculus. As to the kind of experiment: Compound was tested for anticonvulsant activity against maximal electroshock-induced […] seizures in mice at 50mA, 200 ms. Format: functional. (In the maximal electroshock model the usual endpoint is tonic extension of the hind limbs.)
Assay [6] concerns Mus musculus. The experiment in a line: Compound was tested for anticonvulsant activity against pentylenetetrazole-induced clonic seizures in mice at 80 mg/kg sc. Format: functional. The conditions noted are these: route subcutaneous. The procedure, abridged: as §1

Consider `CN(C)C(=O)Cn1c(-c2ccc(Cl)cc2)nc2ccc(Cl)nc21`, for which the IC50 – broadly, the concentration needed to halve the response being measured – in assay [1] came out at 0.46 µM. In addition, the ED50 (as a rule, the midpoint of the dose-response relation) in the assay filed under Mus musculus [2] (Mus musculus, read-out: ED50) was found to be 1.1 mg/kg.
In the same order, the values of `CN(C)C(=O)CCn1c(-c2ccc(Cl)cc2)nc2cccnc21` are 9.3 µM and 29.4 mg/kg.
As to `CC(=O)N1CCN(C(=O)Cn2c(-c3ccc(Cl)cc3)nc3cccnc32)CC1`, the 50% inhibitory concentration (IC50) in assay [1] was found to be 6.4 µM. In the assay on Mus musculus [3], this compound yielded an ED50 of 100 mg/kg.
Consider `O=C(O)CCCNC(=O)Cn1c(-c2ccc(Cl)cc2)nc2cccnc21`, for which the IC50 in assay [1] was over 10 µM.
In assay [4], `CCOC(=O)CNC(=O)Cn1c(-c2ccc(Cl)cc2)nc2cccnc21` displayed an IC50 of 9.1 µM. That is a single-digit micromolar value.
In assay [4], `CCCNC(=O)Cn1c(-c2ccc(Cl)cc2)nc2cccnc21` gave a half-inhibitory concentration (IC50) of 1.26 µM. Moreover, the ED50 in the assay filed under Mus musculus [2] (Mus musculus, read-out: ED50) is 37.5 mg/kg.
For the compound `CCCN(CCC)C(=O)Cn1c(-c2ccc(Cl)cc2)nc2ncccc21`, in assay [1], the IC50 is over 10 µM.
`CNC(=O)Cn1c(-c2ccc(Cl)cc2)nc2cccnc21`: in assay [1], the IC50 is 1.6 µM. For the same compound, the ED50 in the assay filed under Mus musculus [2] (Mus musculus, read-out: ED50) stood at 12.5 mg/kg.
For the compound `O=C(Cn1c(-c2ccc(Cl)cc2)nc2cccnc21)Nc1cccnc1`, the IC50 in assay [4] is 0.23 µM. For the same compound, the ED50 in the assay filed under Mus musculus [2] (Mus musculus, read-out: ED50) came out at 100 mg/kg.
`CN(C)C(=O)Cn1c(-c2ccc(Cl)cc2)nc2cccnc21` gave an IC50 in assay [1] of 3.6 µM. In addition, the 50% effect level with Mus musculus [3] (ED50) was put at a dose of 4.1 mg/kg.
Consider `Cc1ccc2nc(-c3ccc(Cl)cc3)n(CC(=O)N(C)C)c2n1`, for which the IC50 in assay [1] was 0.88 µM. Further, the median effective dose (ED50) in the assay listed under Mus musculus [2] (Mus musculus, read-out: ED50) amounted to 2.5 mg/kg.
Compound `CN(C)C(=O)Cn1c(-c2ccc([N+](=O)[O-])cc2)nc2cccnc21` yielded an IC50 in assay [1] of over 10 µM. Moreover, the ED50 in the assay listed under Mus musculus [2] (Mus musculus, read-out: ED50) worked out at 47 mg/kg.
Taken in the same sequence, the figures for `CN(C)C(=O)Cn1c(-c2ccccc2)nc2cccnc21` were over 10 µM and 35 mg/kg.
As for `CN(C)C(=O)Cn1c(-c2ccc(F)cc2)nc2cccnc21`, the IC50 in assay [1] was over 10 µM. For the same compound, the median effective dose (ED50) in the assay filed under Mus musculus [2] (Mus musculus, read-out: ED50) was determined as 40.5 mg/kg.
Consider `CCC1(C)CC(=O)NC1=O` (stereo not drawn) [ETHOSUXIMIDE], for which the ED50 in the assay filed under Mus musculus [5] was over 1000 mg/kg; in the assay on Mus musculus [6], 130 mg/kg.
The compound `CCCN(CCC)C(=O)Cn1c(-c2ccc(Cl)cc2)nc2ccccc21` came in with an IC50 in assay [1] of 2.7 µM.
As for `CN(C)C(=O)Cn1c(-c2ccc(Br)s2)nc2cccnc21`, the IC50 in assay [1] was determined as 2.5 µM. For the same compound, the 50% effect level in the assay with Mus musculus [3] (ED50) was put at a dose of 100 mg/kg.
As for `NC(=O)Cn1c(-c2ccc(C(F)(F)F)cc2)nc2cccnc21`, the IC50 in assay [1] is over 10 µM. In the assay listed under Mus musculus [2] (Mus musculus, read-out: ED50), the 50% effective dose (ED50) stood at 11.7 mg/kg.
Regarding `O=C(O)CNC(=O)Cn1c(-c2ccc(Cl)cc2)nc2cccnc21`, the IC50 in assay [4] was determined as 7.1 µM.
In assay [1], `O=C(Cn1c(-c2ccc(Cl)cc2)nc2cccnc21)Nc1ccncc1` returned a half-maximal inhibitory concentration (IC50) of 0.47 µM.
In turn, `CN(C)C(=O)Cn1c(Cc2ccc(Cl)cc2)nc2cccnc21` came in with a concentration for half-maximal inhibition (IC50) in assay [1] of over 10 µM.
As for `O=C(Cn1c(-c2ccc(Cl)cc2)nc2cccnc21)N1CCCCC1`, the IC50 in assay [1] was found to be 2.7 µM. Besides, in the assay filed under Mus musculus [2] (Mus musculus, read-out: ED50), the median effective dose (ED50) was 56.2 mg/kg.
In turn, `CN(C)C(=O)Cn1c(-c2ccc(C(F)(F)F)cc2)nc2cccnc21` came in with a 50% inhibitory concentration (IC50) in assay [4] of 3.7 µM. Besides, the ED50 in the assay listed under Mus musculus [2] (Mus musculus, read-out: ED50) came out at 3.2 mg/kg.
`NC(=O)Cn1c(-c2ccc(Cl)cc2)nc2ccc[n+]([O-])c21`: the IC50 in assay [1] was over 10 µM. In the assay listed under Mus musculus [2] (Mus musculus, read-out: ED50), the ED50 worked out at 52.1 mg/kg.
As for `NC(=O)Cn1c(-c2ccc(Cl)cc2)nc2ncccc21`, the half-inhibitory concentration (IC50) in assay [1] was over 10 µM.
With `CN(C)C(=O)Cn1c(-c2ccc(Br)cc2)nc2cccnc21`, the IC50 in assay [4] was 3 µM. Also, the ED50 in the assay listed under Mus musculus [2] (Mus musculus, read-out: ED50) turned out to be 7 mg/kg.
`CN(C)C(=O)Cn1c(-c2cccc(Cl)c2)nc2cccnc21` gave a half-inhibitory concentration (IC50) in assay [4] of 2.4 µM. Moreover, the ED50 is under 100 mg/kg in the assay listed under Mus musculus [2] and over 56.2 mg/kg in the assay filed under Mus musculus [2] (Mus musculus, read-out: ED50).
On to `COc1ccc(-c2nc3cccnc3n2CC(=O)N(C)C)cc1`, for which the IC50 in assay [1] was determined as 8.5 µM. Also, the ED50 in the assay filed under Mus musculus [2] (Mus musculus, read-out: ED50) was 39.5 mg/kg.
For the compound `Cc1ccc(-c2nc3cccnc3n2CC(N)=O)cc1`, the IC50 in assay [1] is 4.5 µM. Moreover, in the assay filed under Mus musculus [2] (Mus musculus, read-out: ED50), the ED50 worked out at 50.5 mg/kg.
`CCN(CC)C(=O)Cn1c(-c2ccc(Cl)cc2)nc2cccnc21` displayed an IC50 in assay [1] of 1.8 µM. The ED50 in the assay filed under Mus musculus [2] (Mus musculus, read-out: ED50) was 16 mg/kg.
As for `CN(C)C(=O)Cn1c(-c2ccc(Cl)cc2)nc2ccc(O)nc21`, in assay [1], the IC50 was 5.2 µM.
Turning to `CN(C)C(=O)Cn1c(-c2ccc(Cl)cc2)nc2cnccc21`, the IC50 in assay [1] was over 10 µM.
`Cc1ccc(-c2nc3cccnc3n2CC(=O)N(C)C)cc1` registered an IC50 in assay [1] of 1.75 µM. Further, the ED50 in the assay filed under Mus musculus [2] (Mus musculus, read-out: ED50) amounted to 4.7 mg/kg.
The compound `CN(C)C(=O)Cn1c(-c2ccc(Cl)cc2)nc2ccncc21` returned an IC50 in assay [1] of over 10 µM.

The values are drawn from ChEMBL document CHEMBL1125815, “2-Phenyl-3H-imidazo[4,5-b]pyridine-3-acetamides as non-benzodiazepine anticonvulsants and anxiolytics” (J Med Chem, 1991).
